From PubChem
S100A4 MyoIIA = inhibitors of S100A4-myosin IIA peptide binding, primary screen, biochemical, fluorescence polarization, TAMRA-MyoIIA peptide; Protein S100-A4 (Homo sapiens), P26447; AID 652163, 2013; inhibition, % at 10.7 µM; 360,000 tested, 0.14% active;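 active = mean inhibition of at least 70% across replicates, with every replicate also reaching that level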
Target sequence (P26447 whole entry, looked up): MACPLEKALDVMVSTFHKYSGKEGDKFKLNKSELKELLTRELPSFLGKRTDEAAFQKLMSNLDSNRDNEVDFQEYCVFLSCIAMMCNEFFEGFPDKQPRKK
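Test system: S100A4 monomer protein. Medium: HEPES buffer with Ca2+, pH 7.2. Reagent: fluorescent myosin IIA peptide, 5 nM. Compound dosing: single-point compound testing. Timing: 5 min between mix addition and reading. Benchmarks: DMSO neutral and TFP positive wells.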
GSIS activator = GLuc luminescence reporter in INS-1E cells, primary screen for activators of glucose-dependent secretion of insulin. INS-1E GLuc reporter insulin secretion, 2-3 h. activation, % at 16.6 µM. 370,000 tested, 0.61% active;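 active = lowest replicate activation of at least 40%, so every replicate reaches that level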;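 also: 0% = median of neutral control wells and 100% = median of IBMX positive control wells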
RAD52 inh = RAD52 DNA annealing inhibitors, primary screen, biochemical, FRET, single point, set 2; DNA repair protein RAD52 homolog (Homo sapiens), P43351; recombinant RAD52 DNA annealing, FRET fluorescence; inhibition, % at 18.7 µM; 360,000 tested, 0.46% active; AID 651710, 2012;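 active = every replicate showing at least 50% inhibition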
Target sequence (P43351 whole entry, looked up): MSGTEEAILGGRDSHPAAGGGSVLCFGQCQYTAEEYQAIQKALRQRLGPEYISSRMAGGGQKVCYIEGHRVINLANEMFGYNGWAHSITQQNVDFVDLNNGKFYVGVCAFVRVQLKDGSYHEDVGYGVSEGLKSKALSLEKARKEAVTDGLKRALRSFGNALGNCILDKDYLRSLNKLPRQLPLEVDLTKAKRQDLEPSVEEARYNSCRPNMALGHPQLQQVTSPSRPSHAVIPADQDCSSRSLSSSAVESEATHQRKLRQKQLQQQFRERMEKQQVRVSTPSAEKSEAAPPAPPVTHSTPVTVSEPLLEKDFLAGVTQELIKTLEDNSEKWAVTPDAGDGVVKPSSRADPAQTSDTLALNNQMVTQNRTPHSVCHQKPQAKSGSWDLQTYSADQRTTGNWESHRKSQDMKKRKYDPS
ERAP1 HTS inh = human ERAP1 aminopeptidase inhibitors, primary screen, biochemical, single point, plate reader. inhibition, % at 10.7 µM. recombinant ERAP1, Leu-AMC fluorescence, 60 min. 340,000 tested, 0.15% active. Endoplasmic reticulum aminopeptidase 1 (Homo sapiens), Q9NZ08;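 active = mean replicate inhibition of at least 30%, or all replicates individually reaching that 30% level; inactive = mean below 30% and not every replicate reaching it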;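 also: 0% = neutral control wells and 100% = L-leucinethiol positive control wells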
MLL AF4-AF9 inh = inhibitors of AF4 peptide binding to AF9, primary screen, biochemical, AlphaScreen, biotin-AF4 peptide, FLAG-AF9, single point; inhibition, % at 10 µM; Protein AF-9 (Homo sapiens), P42568; 350,000 tested, 0.47% active;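 active = every replicate reaching a set inhibition limit, whatever the replicate mean, cut at about 25% in these data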;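 also: 0% = plate neutral control median and 100% = total signal loss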
Numbers without * were called inactive; nt = not tested or not shown. Most compounds without a hit are left out; they make up all but 1.5% or so of the library.

SMILES	S100A4 MyoIIA	GSIS activator	RAD52 inh	ERAP1 HTS inh	MLL AF4-AF9 inh
CCCc1cc2c(O)ccc(O)c2c(=O)o1	1	7	-4	11	nt
CC(C)C[C@H](NC(=O)c1nc[nH]c1C(=O)NC1CCN(C(=O)OC(C)(C)C)CC1)C(=O)OC(C)(C)C	-1	346*	-9	-3	7
C[C@@H]1CN([C@H](C)CO)C(=O)c2cc(NC(=O)Nc3cccc4ccccc34)ccc2O[C@@H](C)CCCCO[C@@H]1CN(C)S(=O)(=O)c1ccccc1	nt	35	nt	nt	nt
COc1ccc2c3c([nH]c2c1)[C@H](CO)N(Cc1ccncc1)CC31CN(C(=O)c2cccnc2)C1	nt	-9	nt	nt	nt
C=C1CC(/C=C/c2cc(OC)c(OC)c(OC)c2)OC1=O (stereo not given)	-7	nt	4	-1	-1
C/C=C/c1ccc2c(c1)O[C@@H](CN(C)C(=O)CN1CCOCC1)[C@H](C)CN([C@H](C)CO)S2(=O)=O	-9	-2	3	-1	2
CCCCC(CC)C(=O)Oc1ccc(O)c(C(C)(C)C)c1 (stereo not given)	-8	511*	12	3	-2
C[C@H]1CN([C@@H](C)CO)C(=O)c2cc(NC(=O)CCCCCC(=O)Nc3ccccc3N)ccc2O[C@H]1CN(C)C(=O)NC1CCCCC1	nt	-3	nt	nt	nt
C[C@H]1CN([C@@H](C)CO)C(=O)c2cccc(NS(=O)(=O)c3ccc(Cl)cc3)c2O[C@@H]1CN(C)Cc1ccc(Cl)c(Cl)c1	-2	-12	7	0	-1
CCCN1[C@H](C(=O)OC)[C@@H](CO)[C@@H]2Cn3c(ccc(-c4cccnc4)c3=O)[C@@H]21	7	7	-8	-2	-6
Cc1cc(C)c2c(c1)C1(OCCO1)C(=O)N2	-9	10	-6	-5	-4
CCN(CC)S(=O)(=O)c1ccc(C)c(NC(=O)CSc2ncc(C(F)(F)F)cc2Cl)c1	nt	169*	nt	nt	nt
O=C(NN1C(=O)C2C3C=CC(O3)C2C1=O)c1cccc(O)c1 (stereo not given)	0	3	5	10	-20
O=C(O)CNc1nc(-c2ccccc2)c2cc([N+](=O)[O-])ccc2n1	nt	61*	nt	nt	nt
Cc1nc2ccccc2c2nc(NC(=O)C(F)(F)F)nn12	-6	50*	-9	-4	-3
CCCC(=O)N1CCC2(CC1)CN(C(=O)C1CC1)[C@H](CO)c1[nH]c3cc(OC)ccc3c12	-2	-3	0	-1	-1
O=C(c1ccccc1)N1CC(=O)N2[C@@H](CO)[C@@H](c3ccc(C#Cc4ccccc4)cc3)[C@@H]2C1	-14	-12	-16	0	1
CCN(CC)CCCN=C1N[C@@H](c2cccc(C(F)(F)F)c2)C(C(=O)OC)=C(C)N1CC	3	9	3	61*	0
CO[C@H]1CN(C)C(=O)c2cc(NC(=O)C3CC3)ccc2OC[C@@H](C)N(C(=O)c2ccccc2)C[C@H]1C	-10	-2	-5	-2	-1
CCc1nc(Nc2ccc(OC)cc2OC)c2oc3ccccc3c2n1	0	6	-3	32*	0
COc1ccc2c3c(n(C)c2c1)[C@@H](CO)N(C(=O)Nc1ccc(F)cc1)CC31CCN(Cc2ccccn2)CC1	7	-9	23	0	29*
COc1ccccc1C#Cc1ccc([C@H]2[C@H](CO)N3CCCCN(C(=O)C4CC4)C[C@@H]23)cc1	4	nt	38	5	6
COc1ccc(C(=O)/C=C2\NCCc3cc(OC)c(OC)cc32)cc1OC	-4	27	-13	1	11
COc1ccc2c3c(n(C)c2c1)[C@H](CO)N(CC1CC1)CC31CN(Cc2ccc(F)cc2)C1	-2	-2	35	2	31*
CCNc1nc(CC)nc2c1oc1ccccc12	nt	81*	nt	nt	nt
SMILES	S100A4 MyoIIA	GSIS activator	RAD52 inh	ERAP1 HTS inh	MLL AF4-AF9 inh
C[C@H](CO)N1C[C@H](C)[C@H](CN(C)Cc2ccccc2)Oc2ccc(NS(=O)(=O)c3ccccc3)cc2CC1=O	87*	-1	-5	0	4
O=C(Nc1ccccc1F)N1C[C@@H]2[C@H](c3ccccc31)[C@@H](CO)N2C(=O)C1CCCC1	129*	-2	10	0	1
CCN(CC)C(=O)n1c(Cc2ccccc2)nc2ccccc21	2	48*	-2	11	4
CCCCN1C(=N)N([C@@H](C)CN2CCC[C@H]2CN2C(N)=NC[C@@H]2Cc2ccccc2)C[C@H]1[C@H](C)CC	1	9	6	-6	9
CC(=O)NC(CC(=O)NCCOc1ccccc1F)c1ccccc1 (stereo not given)	0	7	-9	36*	2
CO[C@@H]1CN(C)C(=O)c2cc(NC(C)=O)ccc2OC[C@H](C)N(C(=O)C2CCCCC2)C[C@H]1C	nt	-6	nt	nt	nt
O=C(Nc1ccccc1F)N1C[C@H]2[C@@H](c3ccccc31)[C@H](CO)N2C(=O)C1CCCCC1	1	-8	-12	0	1
C[C@@H](C(=O)NC1CCN(Cc2ccccc2)CC1)N1C(=O)N2CCc3c([nH]c4ccccc34)[C@@]2(C)C1=O	-2	-13	-2	nt	15
COc1cc(OC)cc(C(=O)NC(=S)Nc2ccc3c4c(cccc24)CC3)c1	nt	-12	nt	nt	nt
C/C(=N/Oc1nc(C)cc(C)n1)c1ccc(F)cc1	nt	64*	nt	nt	nt
CCn1nc(C(=O)Nc2ccc3nc(C)sc3c2)c2ccccc2c1=O	nt	53*	nt	nt	nt
O=C(Nc1cccc(S(=O)(=O)C(F)(F)F)c1)[C@@H]1O[C@H](CO)[C@@H](O)[C@H]1O	0	43*	-15	-4	1
COc1ccc2c3c([nH]c2c1)[C@@H](CO)N(Cc1nccs1)CC31CCN(C(=O)C2CC2)CC1	12	2	-112	-4	2
COc1ccccc1-c1ccc([C@@H]2[C@@H]3CN(S(=O)(=O)c4ccc(-c5ccccc5)cc4)C[C@H]2N3)cc1	16	33	88*	-5	-6
COc1ccc2c3c([nH]c2c1)[C@H](CO)N(C(C)=O)CC31CCN(Cc2ccccc2Cl)CC1	-4	4	8	-2	2
N#Cc1ccc(-c2ccc3c(c2)[C@@H]2[C@@H](CCN2C(=O)c2ccncc2)[C@H](CO)N3)cc1	10	20	1	-3	2
O=C(O)c1ccc(S(=O)(=O)N2CCC3(CC2)CC(=O)c2ccccc2O3)cc1	-4	50*	-5	-7	7
O=C(COc1ccc(F)cc1)N(Cc1cccc(Br)c1)C1CCS(=O)(=O)C1 (stereo not given)	-3	-5	-9	1	-3
COc1ccccc1S(=O)(=O)Nc1ccc2c(c1)OC[C@H](C)NC[C@H](C)[C@@H](OC)CN(C)C2=O	0	8	-4	0	-2
CC(C)Cn1c(=O)n(C)c(=O)c2[nH]cnc21	6	73*	-8	-1	-2
Cc1ccc(NC(=S)c2ccc3ccccc3n2)c(C)c1	-18	57*	-13	0	-2
CCCc1cc(C(=O)N2CCN(C(c3ccccc3)c3ccccc3)CC2)no1	-12	-24	-6	8	50*
CN(C(=O)Cn1c(Cl)nc2c1c(=O)n(C)c(=O)n2C)C1CCS(=O)(=O)C1 (stereo not given)	-3	6	-4	83*	3
CC1(C(=O)N2CCCCC2)CCN1C(=O)C1(c2ccccc2)CC1 (stereo not given)	3	40*	-8	-3	2
Cc1noc(C)c1S(=O)(=O)N(C)C[C@@H]1Oc2c(cccc2N(C)C)C(=O)N([C@H](C)CO)C[C@H]1C	4	6	-10	4	-3
